From PubChem
OX1R antag-1: OX1R (HCRTR1) antagonists, primary screen, fluorescence, CHO/OX1R cells, Fluo-8 calcium, orexin A | Fluo-8 calcium fluorescence | 330,000 tested, 0.43% active | inhibition, % at 5 µM;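 active = inhibition above its plate's threshold, mean inhibition of all tested compounds on the plate plus 3 SD, cut at about 37% in these data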;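 also: 0% = orexin A challenge wells and 100% = SB-334867-A antagonist wells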
CHO parental Ca: ATP-evoked calcium signal inhibitors, parental CHO, primary screen, counter-screen for OX1R antagonist project, cell-based, fluorescence, Fluo-8 calcium dye; parental CHO-K1, ATP-induced calcium, Fluo-8 fluorescence; inhibition, % at 5.6 µM; 330,000 tested, 0.63% active; AID 463079, 2010;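 active = inhibition above that plate's mean sample inhibition plus 3 SD, cut at about 26% in these data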;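 also: 0% = ATP-challenged DMSO wells and 100% = DMSO wells without ATP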
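Assay system: untransfected parental CHO cell line. Also added: ATP agonist challenge. Dosing: one dose, 5.6 µM nominal. Measured by: Fluo-8 fluorescence. Read-out: % inhibition. Benchmarks: ATP wells versus no-ATP DMSO wells. Repeats: no replicates.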
GalR3 antag: GalR3 antagonists in HEK293 cells, primary screen, cell-based, fluorescence readout. HEK293 GalR3-CNG cAMP membrane potential fluorescence; galR3 body fused to GalR1 C-terminus. inhibition, % at 3 µM. 360,000 tested, 0.44% active. AID 651719, 2012;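 active = inhibition above the screen-wide average plus 3 SD, cut at about 13% in these data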;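 also: forskolin and galanin both at EC90 stimulate the cells; cAMP rise reported by CNG channel membrane potential dye signal; 0% = forskolin plus galanin with DMSO and 100% = forskolin alone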
GPR7 antag: GPR7 receptor antagonists, primary screen, cell-based, fluorescence, single concentration; 290,000 tested, 1.1% active; AID 1861, 2009; GPR7-expressing cells, fluorescence antagonist assay; inhibition, % at 4.4 µM; Neuropeptides B/W receptor type 1 (Homo sapiens), P48145; in the data active = inhibition above about 16%, passing the limit was not always enough;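 also: cells stimulated with the agonist NPW; 0% = agonist with vehicle and 100% = vehicle without agonist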
Target sequence (P48145 whole entry, looked up): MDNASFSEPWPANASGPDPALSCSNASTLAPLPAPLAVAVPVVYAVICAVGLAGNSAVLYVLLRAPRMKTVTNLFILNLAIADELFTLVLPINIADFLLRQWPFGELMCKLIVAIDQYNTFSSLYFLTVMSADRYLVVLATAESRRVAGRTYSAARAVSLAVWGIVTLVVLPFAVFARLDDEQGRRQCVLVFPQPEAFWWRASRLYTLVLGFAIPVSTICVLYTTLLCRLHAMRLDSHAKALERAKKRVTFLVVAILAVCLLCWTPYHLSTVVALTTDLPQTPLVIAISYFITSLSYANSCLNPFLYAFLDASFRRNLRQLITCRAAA
OX1R antag-2: antagonists of human orexin 1 receptor (OX1R). Orexin/Hypocretin receptor type 1 (Homo sapiens), O43613. OX1R-expressing cells, FRET antagonist read-out. inhibition, % at 6.6 µM. 330,000 tested, 1.8% active; in the data active = inhibition mostly above about 38%, no sharp cut-off; inactive = mostly below about 40%;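 also: 0% = agonist challenge alone and 100% = reference antagonist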
An asterisk follows results filed as active; / = not tested or not shown. This is a sample that favours compounds with a hit; in the whole collection about 3.1% have one here.

SMILES	OX1R antag-1	CHO parental Ca	GalR3 antag	GPR7 antag	OX1R antag-2
CN(C)S(=O)(=O)N1CCN(CC(O)COc2ccc3cc(Br)ccc3c2)CC1 (stereo not given)	11	40*	-2	8	8
O=C(N/C(=C\c1ccc([N+](=O)[O-])cc1)C(=O)N1CCCCC1)c1ccccc1	-23	-7	-4	-5	75*
CCc1noc(C)c1C(=O)Nc1nc(-c2ccc(OC)c(OC)c2)cs1	-7	-18	-5	/	61*
O=C(O)c1ccc(-c2ccc(/C=C3\NC(=O)N(Cc4ccc(Cl)cc4)C3=O)o2)cc1Cl	/	/	1	-3	/
CC(CCc1ccccc1)NC(=O)CCC(=O)N1CCC(C(=O)O)CC1 (stereo not given)	-9	-6	-5	4	-2
COc1ccc(CN(C)S(=O)(=O)c2nnc(NC(=O)c3ccc(C)cc3)s2)cc1OC	-29	-11	-1	1	10
CC[C@]12c3[nH]c4cc(-c5ccco5)ccc4c3CCN1C(=O)[C@@H](CC(=O)NCCCn1ccnc1)C[C@@H]2C(=O)N1CCN(C(=O)c2ccco2)CC1	-27	-20	-6	/	17
CC(=O)c1ccc(NC(=O)c2ccc3nc(C)sc3c2)cc1	1	-12	-2	-19	61*
CC1=NNC(=O)/C1=C\c1cn(-c2ccccc2)nc1-c1ccc(Cl)cc1	53*	37*	21*	10	5
Oc1cc(-n2cccn2)c(O)cc1-n1cccn1	-14	1	-11	46*	7
CC(Oc1ccc(Br)cc1)C(=O)O/N=C(\N)c1ccncc1 (stereo not given)	-16	-16	-5	-12	12
Nc1ccccc1C#Cc1ccc([N+](=O)[O-])cc1	-3	-2	-4	/	5
CC(=O)N1CCCc2cc(S(=O)(=O)N3CCCC(C(=O)N4CCN(c5cc(C)ccc5C)CC4)C3)ccc21 (stereo not given)	51*	44*	-3	6	40*
COCc1cc(=O)[nH]c2cc(NC(=O)C(C)(C)CCl)c(C)cc12	-19	-8	-2	-8	14
CCc1c(-c2cccc(Cl)c2)ncn1Cc1cccc(-c2ccccc2)c1	/	/	-5	/	/
O=C(N/C(=C/c1cccc([N+](=O)[O-])c1)C(=O)N1CCOCC1)c1ccccc1Br	0	10	-2	-8	58*
Cc1cc(OCCn2cncn2)ccc1[N+](=O)[O-]	-9	-8	-6	-9	9
CCCN1CCCCC(NC(=O)c2ccc3ccccc3c2)C1=O (stereo not given)	/	/	-2	/	/
O=C(COC(=O)[C@@H]1CCCN1C(=O)c1cccs1)Nc1ccc(F)cc1[N+](=O)[O-]	-19	-24	-5	0	64*
Cc1cccn2c(=O)c3cc(C(=O)NC4CCCCC4)c(=N)n(CCN4CCOCC4)c3nc12	-14	-2	-6	4	63*
O=C(COC(=O)c1ccccc1[N+](=O)[O-])c1ccc(C2CCCCC2)cc1	14	47*	-1	-13	39
COc1cc(-c2cc(-c3ccc(O)cc3)nc(N)c2C#N)ccc1O	-10	-18	11	-2	17
NC(=O)[C@@H]1CCCN1C(=O)[C@H](CCc1ccccc1)NC(=O)[C@H]1O[C@@H](n2cnc3c(N)ncnc32)[C@H](O)[C@@H]1O	/	/	-7	/	/
O=C(NC(=S)N1CCN(Cc2ccccc2)CC1)c1ccco1	-17	100*	9	-2	-1
FC(F)(F)c1cccc(NC(=S)NCc2ccccn2)c1	-5	-9	-3	20*	13
SMILES	OX1R antag-1	CHO parental Ca	GalR3 antag	GPR7 antag	OX1R antag-2
Cc1nc2ccc([N+](=O)[O-])cc2c(=O)n1Cc1cccc(F)c1	-3	-15	-8	18	2
O=C(Nc1nnc(-c2ccccc2)o1)c1nc2ccccc2s1	6	28*	8	/	6
CCOc1cc(C(=O)Oc2cc(C)[nH]c(=O)c2[N+](=O)[O-])cc(OCC)c1OCC	-2	2	-2	1	7
COC(=O)c1cc(C(=O)Nc2cc(C)on2)cc([N+](=O)[O-])c1	-12	-6	0	-15	-3
COC(=O)Nc1ccc(S(=O)(=O)N2CCC(Cc3ccccc3)CC2)cc1	20	45*	0	-3	14
O=C(c1ccco1)N1CCN(S(=O)(=O)c2ccc([N+](=O)[O-])cc2)CC1	-24	-9	-8	4	63*
COc1ccc(/C=N/Nc2nn3cnnc3c3ccccc23)cc1	-2	-3	-2	-5	5
O=C(Nc1cc(Cl)cc(Cl)c1)C1CCCC1	4	17	-5	-14	22
C#CCOCCOCCOCCNc1nc(N2CCN(C(=O)[C@H](CCC(=O)O)n3cc(C(N)CC(C)C)nn3)CC2)nc(N2CCN(C(=O)[C@H](Cc3ccc(O)cc3)n3cc(C(N)CC(C)C)nn3)CC2)n1 (stereo not given in full)	-1	7	/	-11	12
COc1cc(N)c(C(O)c2nccc3cc(OC)c(OC)cc23)cc1OC (stereo not given)	-10	-9	-9	-7	11
CCCn1c(=O)c2ccccc2n2c(SCC(=O)NCc3cccs3)nnc12	-36	-30	-6	18*	22
COc1ccc(N(CC(=O)NCCc2ccc(OC)c(OC)c2)S(=O)(=O)c2c(C)noc2C)cc1	-17	-30	-5	-3	29
CC1(C(=O)Nc2ccccc2Br)CCN1C(=O)Cc1ccc(Cl)cc1Cl (stereo not given)	/	/	-7	/	/
O=C1CCCC2=C1C(c1ccncc1)c1c(nc(SCc3ccccc3Cl)[nH]c1=O)N2 (stereo not given)	-13	-5	0	-12	12
COCc1cc(N2CCN(C(=O)OC(C)(C)C)C[C@H]2C)ccc1N1CC[C@H](O)C1	/	/	-6	/	/
O=C(Nc1nnc(-c2ccc3c(c2)CCCC3)o1)c1c(F)cccc1F	-9	-5	-3	-3	19
CCCCOC(=O)CSCC(=O)N1N=C(c2cccs2)CC1c1ccc(F)cc1 (stereo not given)	-13	29*	-5	0	3
CCc1ccc(NC(=O)C2CCN(S(=O)(=O)c3ccc4c(c3)NC(=O)C(C)S4)CC2)cc1 (stereo not given)	19	57*	-9	22	13
OCCCNC(=S)Nc1ccc2nc(-c3ccccn3)c(-c3ccccn3)nc2c1	-13	-11	0	-1	75*
COc1cc(/C=C2/SC(=O)NC2=O)ccc1Oc1ccc([N+](=O)[O-])cc1[N+](=O)[O-]	-14	-1	-1	-8	47*
CCOc1ccc(S(=O)(=O)Nc2ccc(C(=O)N3CC(C)OC(C)C3)cc2)cc1 (stereo not given)	12	1	-2	/	7
Cc1ccc(-c2nn(CC(=O)N3CCOCC3)c(=O)c3ccccc23)cc1S(=O)(=O)N(C)C	-13	-9	0	-6	12
CCCCCCCCCCCCCCCC[n+]1cccc(C(=O)N(CC)CC)c1	42	57*	-6	9	26
